PKA-R2B act: activators of human PKA-R2B complex; activation, % at 11.4 µM; PKA-R2B holoenzyme dissociation, Cy5-IP20 fluorescence polarization; R2B truncated from residue 108, S112A mutant; 0% DMSO only, 100% 113 µM cGMP; 0.079% of 340,000 active;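 active = activation above a cutoff set at the mean over all compounds plus 3 SD, cut at about 18% in these data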;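 also: higher means more holoenzyme dissociation and a rise in polarization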
CDK5 p35 inh: blocks human CDK5/p35 kinase activity; AID 488839; Recombinant CDK5/p35, ADP-Glo luminescence, 60 min; inhibition, % at 10 µM; 0.01% of 330,000 active; Q00535+Q15078;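 active = highest replicate inhibition of at least 50% and at least 75% of replicates reaching 50%; inconclusive = only one of the two criteria met; inactive = both criteria failed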
dFosB activator: activators of mouse delta FosB homodimer. P13346. purified delta FosB, TAMRA-CDK5 oligo fluorescence polarization; percent of positive-control signal above neutral wells. activation, % at 25 µM. 0.99% of 340,000 active. AID 493131;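 active = mean activation above about 17%, with every replicate also reaching it, limit read from the data, passing the limit was not always enough; inconclusive = only one of the two conditions met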
Target sequence (P13346 whole entry, looked up): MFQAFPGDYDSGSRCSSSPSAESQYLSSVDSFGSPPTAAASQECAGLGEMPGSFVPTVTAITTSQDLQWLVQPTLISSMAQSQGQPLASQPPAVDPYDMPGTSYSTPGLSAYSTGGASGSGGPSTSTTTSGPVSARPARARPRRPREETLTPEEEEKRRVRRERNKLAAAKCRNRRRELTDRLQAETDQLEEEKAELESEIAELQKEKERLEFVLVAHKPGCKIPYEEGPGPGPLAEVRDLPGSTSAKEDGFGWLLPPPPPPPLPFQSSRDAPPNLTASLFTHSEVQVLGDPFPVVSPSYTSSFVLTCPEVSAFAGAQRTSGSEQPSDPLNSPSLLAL
PKA-R1A act: activates the PKA-R1A holoenzyme complex. P00514+P68181. PKA-R1A dissociation, Cy5-IP20 fluorescence polarization; scaled: DMSO 0%, 113 µM cGMP 100%. activation, % at 11.4 µM. 0.083% of 340,000 active. AID 504707;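 active = percent activation above the mean of all tested compounds plus 3 SD, cut at about 19% in these data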;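 also: higher means more PKAc released from R1A so a rise in polarization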
SR-BI DiI-HDL act: SR-BI HDL lipid transfer activation; CHO ldlA[mSR-BI] cells, DiI-HDL uptake fluorescence, 3 h; 100 = double the neutral-control signal; activation, % at 12.5 µM; 0.096% of 320,000 active;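 active = mean replicate activation of at least 60% and every replicate at or above 60%; inconclusive = mean or all-replicate condition met, but not both; inactive = mean below 60% and not all replicates reaching 60%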
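material = CHO ldlA[mSR-BI] cells | medium = Ham's F12 with 0.5% BSA, HEPES 25 mM, pH 7.4 | reagent = fluorescent DiI-HDL, 10 µg/mL final | compound dosing = single-point compound dose | incubation = 3 h, 37 °C | measured by = bottom-read fluorescence, 550/595 nm | measure = HDL uptake via cellular fluorescence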
SR-BI HDL uptake: inhibitors of mouse SR-BI mediated HDL lipid uptake. ldlA[mSR-BI] CHO cells, DiI-HDL uptake fluorescence, 3 h. inhibition, % at 12.5 µM. 0.96% of 320,000 active. AID 488896;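 active = mean replicate inhibition of at least 70% and a set share of replicates each scoring 70 or more; inconclusive = meets just one of the two criteria; inactive = fails both criteria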
Large screens that a line does not name were inactive; ! = not confirmed by another sample. Most compounds without a hit are left out; they make up all but 2.1% or so of the library.

Cc1ccc(NC(=O)c2ccc(NC(=O)c3ccccc3)cc2)cc1C	none
O=C(NCc1ccccn1)C1CCN(S(=O)(=O)c2ccccc2F)CC1	none
COc1ccc(C(=O)Nc2ccccc2N2CCOCC2)cc1Br	SR-BI HDL uptake 80
N#C/C(=C\c1cn(Cc2ccccc2)c2ccccc12)C(=O)NCc1ccco1	none
CSc1ccc2c(c1)C(N1CCN(C)CC1)Cc1ccccc1S2 (configuration not stated)	dFosB activator 19.0!
CCc1cc2cccc(C)c2nc1SCC(=O)NNC(=O)c1ccco1	none
O=C(Nc1ccc(F)cc1)c1cccc(N2C(=O)C3C4CCC(C4)C3C2=O)c1 (configuration not stated)	none
CC(CCC(=O)NN)C1CCC2C3CCC4CC(O)CCC4(C)C3CCC12C (configuration not stated)	none
Oc1ccc(C[C@H]2CNC(=S)N2CC2CCCN2C[C@H](Cc2ccccc2)N2C[C@H](Cc3ccc(O)cc3)N(CC3CCCCCC3)C2=S)cc1 (some centres not stated)	dFosB activator inconclusive, SR-BI DiI-HDL act 85.6
COc1ccc(NC(=O)c2ccc(CN3CCN(c4ccccc4)CC3)cc2)cc1OC	SR-BI HDL uptake 76.1
Cc1ccnc(N/C=C(/NC(=O)c2ccccc2)C(=O)N/N=C\c2ccc(Cl)cc2)n1	dFosB activator 19 (no result: SR-BI DiI-HDL act, SR-BI HDL uptake)
COc1ccc(-c2nc(C#N)c(NCc3ccc(F)cc3)o2)cc1OC	SR-BI HDL uptake 74
O=C(NC(=S)NNC(=O)c1ccccc1O)c1ccc([N+](=O)[O-])cc1	SR-BI HDL uptake 105.8
COc1cc2c(cc1NC(=O)CSc1ccc(C)cc1)oc1ccccc12	none
COc1ccc(NC(=O)c2cc(Cl)ccc2NC(=O)c2ccco2)c(OC)c1	SR-BI HDL uptake 73.8
CCOC(=O)C1CCN(C(=O)c2ccc(S(=O)(=O)Nc3ccccc3Cl)cc2)CC1	none
Cc1cc(C)cc(OCC(=O)OCC(=O)c2ccc3c(c2)NC(=O)CO3)c1	none
CC[n+]1c(/C=C/c2ccc(N(C)C)cc2)ccc2ccccc21	dFosB activator 53
CCOC(=O)N1CCN(C(=O)Cn2nc(C)n3nc(-c4ccc(OC)cc4)cc3c2=O)CC1	none
Cc1nc(-c2ccc(F)cc2)c(CC(=O)N2CCN(S(=O)(=O)c3cccc(F)c3)CC2)s1	none
Cc1c(C)n(Cc2ccccc2)c2ccc(C(=O)OCCCN(C)C)cc12	none
CC(Nc1nc(-c2ccc(F)cc2)cs1)c1nc2cc(Cl)c(N3CCCCC3)cc2n1CCOCCO (configuration not stated)	none
CCN(CC)CCNc1ccc(C)c2sc3ccc(O)cc3c(=O)c12	dFosB activator 41
CC(C)Oc1ccc(C(=O)Nc2ccc(N3CCCC3)cc2)cc1	SR-BI HDL uptake 75
C#CCNC(=O)C1=C[C@H](C(C)(C)C)C[C@H](OCCCCO)O1	none
CCOc1ccc2oc(C(=O)O)c(C)c2c1	none
CCN(CC)CCCNc1nc(-c2ccccc2)nc2ccccc12	none
COc1cccc(OCC(=O)NNC(=O)c2ccc3ccccc3c2O)c1	SR-BI HDL uptake 89 (no result: SR-BI DiI-HDL act)
O=C(CCCCn1c(=O)c2ccccc2n(CC(=O)Nc2ccc(F)cc2)c1=O)NCc1ccco1	none
Cc1cc(N/N=C/c2ccc(Cl)cc2Cl)nc(NCc2ccccc2)n1	dFosB activator inconclusive
Cc1nn(-c2ccc(Cl)cc2)c(=O)c2ccccc12	none
COc1ccc(C(=O)Nc2ccccc2N2CCCCC2)cc1[N+](=O)[O-]	SR-BI HDL uptake 78
CCOC(=O)C1=CN(Cc2ccco2)S(=O)(=O)NC1CC (configuration not stated)	none
CCc1c(C)nc2cc(-c3ccc(OC)c(OC)c3)nn2c1NCC1CC1	SR-BI HDL uptake 88.8
CCOC(=O)c1cnc(SCc2nc(N)nc(Nc3ccc(C)cc3)n2)nc1N	dFosB activator 48
CCC(=O)Nc1ccc(NC(=O)c2cccc3c(Br)cccc23)cc1	none
O=C(OCC(=O)N1CCCCCC1)c1cc(S(=O)(=O)N2CCOCC2)ccc1F	none (no result: CDK5 p35 inh, dFosB activator, SR-BI DiI-HDL act, SR-BI HDL uptake)
COC(=O)C(CO)Nc1ncnc2onc(-c3ccc(F)cc3)c12 (configuration not stated)	none
COc1ccc2oc(C(=O)Nc3ccc(S(=O)(=O)N(C)C4CCN(C)CC4)cc3)c(C)c2c1	none (no result: SR-BI DiI-HDL act)
CS(=O)(=O)c1ccc(Cl)c(NC(=O)c2cc(S(=O)(=O)N3CCOCC3)ccc2N2CCCC2)c1	none
Cc1ccnc(NC(=O)COc2c(C)cc(C)cc2[N+](=O)[O-])c1	SR-BI HDL uptake 97.8
N#Cc1c(NC(=O)c2ccccc2)sc2c1CCCCC2	SR-BI HDL uptake 78.5
CCOc1ccc2oc(C(=O)N(C)CC(=O)Nc3ccc(OCC)c(OCC)c3)c(C)c2c1	SR-BI HDL uptake 82
O=C(COC(=O)COc1ccccc1)NCCC1=CCCCC1	SR-BI DiI-HDL act 73
Cc1ccc(-c2csc(NC(=O)C[n+]3cc(-c4ccc(C)cc4)n4c3CCC4)n2)cc1	dFosB activator 37
CC(C)COC(=O)N(C)C[C@@H]1OCc2cnnn2CCCC(=O)N([C@H](C)CO)C[C@@H]1C	none (no result: CDK5 p35 inh, dFosB activator, SR-BI DiI-HDL act, SR-BI HDL uptake)
COc1ccc(C(=O)Nc2cccc(/C(C)=N/NC(=O)c3ccc([N+](=O)[O-])cc3)c2)cc1OC	SR-BI HDL uptake 71
CCCOc1ccc(C(=O)Nc2ccc(S(=O)(=O)N3CCN(C)CC3)cc2)cc1	none
CCOc1cc(CNc2ccccc2)cc(Br)c1OCc1ccc(F)cc1	SR-BI HDL uptake 73.7 (no result: CDK5 p35 inh)
Cc1ccccc1OCC(=O)NC(=S)Nc1ccc(N2CCOCC2)c(Cl)c1	SR-BI DiI-HDL act 867.0
Cc1sc2ncn(CC(=O)NC3CCCCC3)c(=O)c2c1C	none
Cc1csc2nc(SCC(=O)Nc3ccccc3F)[nH]c(=O)c12	dFosB activator 23.6
C[C@@H]1CNC(=O)c2c(C(=O)Nc3ccc(CNC(=O)OC(C)(C)C)cc3)ncn21	none (no result: CDK5 p35 inh, dFosB activator, SR-BI DiI-HDL act, SR-BI HDL uptake)
Cc1nc(N/N=C/c2ccc(O)cc2)c2cnn(-c3ccccc3)c2n1	SR-BI HDL uptake 75
COc1cc(OC)cc(-c2c(-c3cccs3)c3cc(-c4ccc(OC)c(F)c4)ccc3n2C)c1	none
Cc1[nH]n(-c2ccccc2)c(=O)c1N=Nc1c(O)cc(S(=O)(=O)N(C)C)c2ccccc12	SR-BI HDL uptake 136.1
O=C(c1ccncc1)N1N=C(c2ccc(Cl)cc2)CC1c1ccccc1O (configuration not stated)	SR-BI HDL uptake 82.1
